In ChEMBL document CHEMBL4732107, “Synthesis and anticancer activity evaluation of naphthalene-substituted triazole spirodienones” (Eur J Med Chem, 2021):
Activity calls are given as the source filed them. The calls are words filed in the database; no cut-off is given here.

Key:
[1] = Acute toxicity in ip dosed Kunming mouse administered as single dose; format: organism-based; settings: in vivo
Outline: (§1)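 Kunming mice in four groups (n = 8, half male, half female) got one intraperitoneal dose of 10, 20 or 40 mg/kg, or vehicle. Body weights were recorded daily after dosing. Eyes, skin and fur were checked for clinical signs. Mortality was recorded. Mice were dissected to look for ascites and to assess liver volume.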

[2] = Toxicity in mouse implanted with mouse 4T1 cells assessed as extramedullary hematopoiesis in liver at 2 mg/kg, ip administered daily for 12 days measured post last dose by H and E staining based microscopic analysis; format: organism-based; settings: in vivo, 288 h, time 12 day
Outline: (§2)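 Orthotopic 4T1-bearing mice (n = 6 per group) were dosed i.p. daily with vehicle, compound at 1 or 2 mg/kg, or doxorubicin at 1 mg/kg. At the end of treatment, tumors and major organs (liver, spleen) were harvested and photographed. Sections were H&E stained and examined by microscope.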

A549 = test: Antiproliferative activity against human A549 cells assessed as reduction in cell viability measured after 5 days by beckman coulter counting method; format: functional, cell-based; settings: A549, 120 h
Outline: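 Cells kept in DMEM with 10% FBS, 4 mM glutamine, 1 mM sodium pyruvate, penicillin/streptomycin and amphotericin, at 37 °C in 5% CO2. Seeded at 20,000 per well, then exposed to 5 concentrations for 5 days, with DMSO as vehicle. Viable cells counted on a cell viability analyzer. Viability expressed as treated/vehicle count, and IC50 taken from dose-response curves.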

[3] = Acute toxicity in Kunming mouse assessed as body weight loss at 40 mg/kg, ip administered as single dose; format: organism-based; settings: in vivo; outline: as §1
MDA-MB-231 [4] = test: Induction of apoptosis in human MDA-MB-231 cells assessed as early apoptotic cells at 1 uM measured after 24 hrs by annexin V-FITC/propidium iodide staining based flow cytometry (reference value: 1.49%); format: functional
[5] = Acute toxicity in Kunming mouse assessed as clinical change in skin at 40 mg/kg, ip administered as single dose; format: organism-based; settings: in vivo; outline: as §1
[6] = molecular target: Tyrosine-protein kinase JAK2 (Homo sapiens, UniProt O60674); test: Inhibition of JAK2 (unknown origin)
Outline: (§3)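 Kinase inhibition was measured in two independent repeats, and IC50 is reported as their average with SD.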

[7] = Toxicity in mouse implanted with mouse 4T1 cells assessed as extramedullary hematopoiesis in spleen at 2 mg/kg, ip administered daily for 12 days measured post last dose by H and E staining based microscopic analysis; format: organism-based; settings: in vivo, 288 h, time 12 day; outline: as §2
[8] = Toxicity in mouse implanted with mouse 4T1 cells assessed as increase in spleen size at 2 mg/kg, ip administered daily for 12 days measured post last dose; format: organism-based; settings: in vivo, 288 h, time 12 day; outline: as §2
MDA-MB-231 [9] = test: Induction of apoptosis in human MDA-MB-231 cells assessed as necrotic cells at 0.1 uM measured after 24 hrs by annexin V-FITC/propidium iodide staining based flow cytometry (reference value: 4.74%); format: functional
[10] = Acute toxicity in Kunming mouse assessed as clinical change in eyes at 40 mg/kg, ip administered as single dose; format: organism-based; settings: in vivo; outline: as §1
[11] = Acute toxicity in Kunming mouse assessed as mortality at 10 to 40 mg/kg, ip administered as single dose; format: organism-based; settings: in vivo, dose 10-40 mg/kg; outline: as §1
[12] = Acute toxicity in Kunming mouse assessed as decrease in liver volume at 40 mg/kg, ip administered as single dose; format: organism-based; settings: in vivo; outline: as §1
MDA-MB-231 [13] = test: Induction of apoptosis in human MDA-MB-231 cells assessed as late apoptotic cells at 0.1 uM measured after 24 hrs by annexin V-FITC/propidium iodide staining based flow cytometry (reference value: 2.84%); format: functional
MDA-MB-231 [14] = test: Induction of apoptosis in human MDA-MB-231 cells measured after 24 hrs by annexin V-FITC/propidium iodide staining based flow cytometry; format: functional, cell-based; settings: dose 0.1-1 µM
MDA-MB-231 [15] = test: Induction of apoptosis in human MDA-MB-231 cells assessed as viable cells at 0.1 uM measured after 24 hrs by annexin V-FITC/propidium iodide staining based flow cytometry (reference value: 90.9%); format: functional; settings: read-out: Activity
HeLa = test: Antiproliferative activity against human HeLa cells assessed as reduction in cell viability measured after 5 days by beckman coulter counting method; format: functional, cell-based; settings: 120 h
4T1 [16] = test: Antitumor activity against mouse 4T1 cells implanted in mouse assessed as tumor growth inhibition at 1 mg/kg, ip administered daily for 12 days relative to control; format: functional; settings: 4T1, ip, 288 h, time 12 day, read-out: TGI
Outline: (§4)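 Mice bearing orthotopic 4T1 tumors were randomized into 4 groups (n = 6) once tumors reached about 100 mm2. Groups received vehicle, test compound at 1 or 2 mg/kg, or doxorubicin at 1 mg/kg, given i.p. every day. Body weight and tumor volume were recorded daily. Tumors were excised and weighed at the end, and inhibition was calculated against the saline control.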

[17] = Acute toxicity in Kunming mouse assessed as clinical change in fur at 40 mg/kg, ip administered as single dose; format: organism-based; settings: in vivo; outline: as §1
[18] = Toxicity in mouse implanted with mouse 4T1 cells assessed as increase in liver size at 2 mg/kg, ip administered daily for 12 days measured post last dose; format: organism-based; settings: in vivo, 288 h, time 12 day; outline: as §2
MDA-MB-231 [19] = test: Induction of apoptosis in human MDA-MB-231 cells assessed as early apoptotic cells at 0.1 uM measured after 24 hrs by annexin V-FITC/propidium iodide staining based flow cytometry (reference value: 1.49%); format: functional
[20] = Toxicity in mouse implanted with mouse 4T1 cells assessed as change in body weight at 1 to 2 mg/kg, ip administered daily for 12 days measured daily during compound dosing; format: organism-based; settings: in vivo, 288 h, dose 1-2 mg/kg, time 12 day; outline: as §4
MDA-MB-231 [21] = test: Cell cycle arrest in human MDA-MB-231 cells assessed as accumulation at G2 phase at 1 uM measured after 24 hrs by propidium iodide staining based flow cytometry (reference value: 5.77%); format: functional
Outline: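 MDA-MB-231 cells were seeded at 5 × 10^5 cells/mL and treated for 24 h. They were then trypsinized and washed twice in cold PBS. Cells were resuspended in PBS, stained with PI for 15 min at room temperature in the dark, and analyzed by flow cytometry.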

[22] = molecular target: Mitogen-activated protein kinase 10 (Homo sapiens, UniProt P53779); test: Inhibition of MAPK10 (unknown origin); outline: as §3
4T1 [23] = test: Induction of apoptosis in mouse 4T1 cells implanted in mouse at 2 mg/kg, ip administered daily for 12 days measured post last dose by H and E staining based microscopic analysis; format: functional, organism-based; settings: time 12.0 day; outline: as §2
MDA-MB-231 [24] = test: Induction of apoptosis in human MDA-MB-231 cells assessed as necrotic cells at 1 uM measured after 24 hrs by annexin V-FITC/propidium iodide staining based flow cytometry (reference value: 4.74%); format: functional
MDA-MB-231 [25] = test: Induction of apoptosis in human MDA-MB-231 cells assessed as late apoptotic cells at 1 uM measured after 24 hrs by annexin V-FITC/propidium iodide staining based flow cytometry (reference value: 2.84%); format: functional
4T1 [26] = test: Antitumor activity against mouse 4T1 cells implanted in mouse assessed as reduction in tumor weight at 1 to 2 mg/kg, ip administered daily for 12 days; format: functional, organism-based; settings: dose 1-2 mg/kg, time 12.0 day; outline: as §4

Mitogen-activated protein kinase 10, sequence (P53779 whole entry): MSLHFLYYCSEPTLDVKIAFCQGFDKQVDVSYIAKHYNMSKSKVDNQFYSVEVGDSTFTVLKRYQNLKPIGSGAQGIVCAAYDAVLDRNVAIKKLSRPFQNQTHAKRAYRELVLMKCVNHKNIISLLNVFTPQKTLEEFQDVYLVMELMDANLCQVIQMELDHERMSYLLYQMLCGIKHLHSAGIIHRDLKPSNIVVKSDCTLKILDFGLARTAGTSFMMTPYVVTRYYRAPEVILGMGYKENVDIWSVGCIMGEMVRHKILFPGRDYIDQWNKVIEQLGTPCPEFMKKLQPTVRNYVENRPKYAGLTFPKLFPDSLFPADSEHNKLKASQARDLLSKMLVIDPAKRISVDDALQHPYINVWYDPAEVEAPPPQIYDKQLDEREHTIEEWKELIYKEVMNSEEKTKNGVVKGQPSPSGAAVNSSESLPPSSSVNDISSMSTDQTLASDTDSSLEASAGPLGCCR
Tyrosine-protein kinase JAK2, sequence (O60674 whole entry): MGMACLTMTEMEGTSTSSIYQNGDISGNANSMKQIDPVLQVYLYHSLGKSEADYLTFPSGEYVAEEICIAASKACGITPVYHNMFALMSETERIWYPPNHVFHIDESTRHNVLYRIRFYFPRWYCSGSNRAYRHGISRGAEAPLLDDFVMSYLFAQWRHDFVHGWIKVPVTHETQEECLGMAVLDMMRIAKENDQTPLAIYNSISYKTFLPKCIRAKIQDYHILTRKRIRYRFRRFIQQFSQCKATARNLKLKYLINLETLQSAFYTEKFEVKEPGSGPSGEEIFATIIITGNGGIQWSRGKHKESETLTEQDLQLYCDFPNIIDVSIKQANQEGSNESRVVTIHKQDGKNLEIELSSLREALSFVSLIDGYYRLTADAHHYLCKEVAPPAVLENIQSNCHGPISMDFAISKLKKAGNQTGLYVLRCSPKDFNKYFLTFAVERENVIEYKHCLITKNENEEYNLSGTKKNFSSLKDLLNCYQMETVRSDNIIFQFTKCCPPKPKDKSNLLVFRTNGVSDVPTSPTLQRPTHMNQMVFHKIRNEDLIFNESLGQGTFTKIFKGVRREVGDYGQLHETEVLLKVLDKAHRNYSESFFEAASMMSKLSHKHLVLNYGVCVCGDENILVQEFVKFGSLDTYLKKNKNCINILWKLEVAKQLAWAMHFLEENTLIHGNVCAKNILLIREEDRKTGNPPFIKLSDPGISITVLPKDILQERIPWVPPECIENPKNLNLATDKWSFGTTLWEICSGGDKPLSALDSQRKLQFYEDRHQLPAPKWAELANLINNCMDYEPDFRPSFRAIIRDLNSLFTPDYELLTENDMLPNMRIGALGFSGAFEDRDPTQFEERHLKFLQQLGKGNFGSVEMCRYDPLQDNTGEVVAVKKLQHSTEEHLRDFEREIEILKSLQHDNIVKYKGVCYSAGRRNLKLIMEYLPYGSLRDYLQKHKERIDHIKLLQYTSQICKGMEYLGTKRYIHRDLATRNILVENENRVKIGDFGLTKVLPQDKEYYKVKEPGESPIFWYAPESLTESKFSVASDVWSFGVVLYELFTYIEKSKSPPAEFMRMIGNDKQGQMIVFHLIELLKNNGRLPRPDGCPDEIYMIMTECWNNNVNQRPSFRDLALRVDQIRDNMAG

Compound: O=C1C=CC2(C=C1)OCC(=O)N2c1nc(-c2cccc3ccccc23)nn1-c1ccccc1
- MTD [1]: > 40 mg/kg
- Activity [2]: Toxic
- IC50 (A549): 80 nM
- Activity [3]: Toxic
- Activity (MDA-MB-231 [4]): 22.2%
- Activity [5]: Non-Toxic
- IC50 [6]: 59000 nM
- Activity [7]: Toxic
- Activity [8]: Toxic
- Activity (MDA-MB-231 [9]): 5.16%
- Activity [10]: Non-Toxic
- Activity [11]: Non-Toxic
- Activity [12]: Toxic
- Activity (MDA-MB-231 [13]): 2.69%
- Activity (MDA-MB-231 [14]): Dose-dependent effect
- viability at 0.1 µM (MDA-MB-231 [15]): 90.8%
- IC50 (HeLa): 70 nM
- inhibition in vivo at 1 mg/kg (4T1 [16]): 18.2%
- Activity [17]: Non-Toxic
- Activity [18]: Toxic
- Activity (MDA-MB-231 [19]): 1.32%
- Activity [20]: Non-Toxic
- Activity (MDA-MB-231 [21]): 23.87%
- IC50 [22]: > 100000 nM
- Activity (4T1 [23]): Active
- Activity (MDA-MB-231 [24]): 13.1%
- Activity (MDA-MB-231 [25]): 29%
- Activity (4T1 [26]): Active
